# Laboratory results reported in ChEMBL document CHEMBL2177082, “Identification of a promising drug candidate for the treatment of type 2 diabetes based on a P2Y(1) receptor agonist” (J Med Chem, 2012).
# Activity calls are given as the source filed them. The calls are words filed in the database; no cut-off is given here.
# Key:
# [1] = Half life in Tris buffer at pH 9.8 at 0.2 mg by HPLC in presence of alkaline phosphatase; format: physicochemical; settings: in vitro
# Procedure, shortened: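 Compound 0.2 mg incubated with calf intestine alkaline phosphatase 12.5 units in Tris-HCl/MgCl2 at final pH 9.8 and 37 °C. Sampled hourly for 8 h; reaction stopped at 80 °C for 15 min. Samples passed through an anion-exchange cartridge. Half-life from change in HPLC peak area.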
# Serum [2] = assay: (§1) Half life in human serum at 40 mM by HPLC; format: ADME, cell-free; settings: 40000 µM
# Procedure, shortened: (§2)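 Serum came from a healthy volunteer's whole blood (12 h at 4 °C, spun 1500g, stored at −80 °C). A 40 mM stock in water was mixed with serum and RPMI-1640 (1:3 serum:medium) and incubated at 37 °C for up to 24 h.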
# [3] = Chemical stability in HCL/KCL buffer at pH 1.4 assessed as hydrolysis rate constant of compound at 1.5 mg incubated for 24 hrs measured after every 1 hr over 12 hrs by HPLC; format: physicochemical; settings: pH 1.4, 24 h
# Procedure, shortened: (§3)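 Diastereomeric mixture, 1.5 mg, dissolved in 0.2 M HCl/KCl buffer adjusted to pH 1.4 and kept at 37 °C with hourly sampling. Parent HPLC peak integrated over time (TEAA/acetonitrile 88:12) and fitted to pseudo-first-order kinetics to give rate constant and t1/2.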
# [4] = biological target: P2Y purinoceptor 2 (Homo sapiens) (UniProt P41231); assay: Agonist activity at P2Y2R; format: functional
# [5] = biological target: P2Y purinoceptor 6 (Homo sapiens) (UniProt Q15077); assay: Agonist activity at P2Y6R; format: functional
# [6] = biological target: P2Y purinoceptor 4 (Homo sapiens) (UniProt P51582); assay: Agonist activity at P2Y4R; format: functional
# [7] = Half life in HCL/KCL buffer at pH 1.4 at 1.5 mg by HPLC; format: physicochemical; procedure, shortened: as §3
# [8] = Metabolic stability in human serum assessed as hydrolysis of compound at 40 mM incubated for 24 hrs measured after every 1 hr over 24 hrs by HPLC; format: ADME, cell-free; settings: read-out: Drug metabolism
# Procedure, shortened: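 40 mM stock in water, 4.5 μL, combined with 180 μL human serum (healthy volunteer) and 540 μL RPMI-1640 and incubated at 37 °C for up to 24 h. Aliquots were heated to 80 °C for 30 min, cleaned up, and analysed by HPLC. Heat-only controls were run without serum. Hydrolysis was followed from the change in HPLC peak area.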
# P2Y purinoceptor 1 [9] = biological target: P2Y purinoceptor 1 (Meleagris gallopavo, UniProt P49652); assay: Agonist activity at turkey P2Y1R expressed in 1321N1 cells assessed as increase in intracellular calcium concentration by spectrofluorimetry; format: functional, cell-based
# Procedure, shortened: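 Cell suspensions were treated with nucleotide at various concentrations at 37 °C in 10 mM Hepes-buffered saline pH 7.4 with 1 mM CaCl2 and 1 mM MgCl2. Maximal [Ca2+]i rise was read by dual-excitation spectrofluorometry and fitted to give EC50. Three experiments on separate days.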
# Rattus norvegicus [10] = assay: Antiplatelet activity in Lewis rat assessed as inhibition of ADP-induced aggregation measuring prolongation in bleeding time at 10 mg/kg body weight, po administered 30 mins prior to tail incision measured after 5 mins; format: functional, organism-based; set-up: dose 10 mg/kg
# Procedure, shortened: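 Anesthetized Lewis rats (n = 5) were dosed orally 30 min before the tail was cut. Then 2 mm of tail tip was removed and the tail was placed upright in a saline-filled tube. Time to first arrest of bleeding (no bleeding for 20 s) was recorded.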
# Mus musculus [11] = assay: Antidiabetic activity in overnight fasted CD1 mouse assessed as reduction in blood glucose level at 30 mg/kg body weight, iv administered 10 mins post glucose challenge; format: functional, organism-based; set-up: dose 30 mg/kg
# [12] = as §1; format: ADME, cell-free; procedure, shortened: as §2
# Serum [13] = assay: Ratio of half life of compound to half life of ADP in human serum at 40 mM by HPLC; format: ADME, cell-free; settings: 40000 µM; procedure, shortened: as §2
# Mus musculus [14] = assay: Antiplatelet activity in Balb/c mouse assessed as inhibition of ADP-induced aggregation measuring prolongation of bleeding time at 30 mg/kg body weight, iv; format: functional
# Procedure, shortened: (§4)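 Anaesthetised Balb/c mice given compound iv (0.3, 3 or 30 mg/kg) or saline. Five minutes later 2 mm of the tail tip was cut and the tail placed vertically in saline. Time to first arrest of bleeding (no bleeding for 20 s) was recorded. Bars are standard deviation.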
# [15] = biological target: P2Y purinoceptor 1 (Rattus norvegicus) (UniProt P49651); assay: Agonist activity at rat P2Y1R assessed as glucose-dependent insulin secretion relative to control; format: functional
# P2Y purinoceptor 1 [16] = biological target: T1, P2Y purinoceptor 1 (Rattus norvegicus, UniProt P49651); assay: Agonist activity at rat P2Y1R expressed in HEK293 cells assessed as release of intracellular calcium by fluorescence based assay; format: functional, cell-based
# P2Y purinoceptor 1 [17] = biological target: T1, P2Y purinoceptor 1; assay: Agonist activity at rat P2Y1R assessed as glucose-dependent insulin secretion; format: functional
# [18] = biological target: P2Y purinoceptor 12 (Homo sapiens) (UniProt Q9H244); assay: Antagonist activity at human P2Y12R expressed in […] cells assessed as intracellular calcium level in presence of ADP; format: functional, cell-based
# Mus musculus [19] = assay: Antidiabetic activity in db+/db- diabetic mouse model assessed as reduction in blood glucose level at 30 mg/kg body weight, iv administered 10 min post glucose challenge measured over 15 to 120 mins; format: functional, organism-based; set-up: dose 30 mg/kg
# Procedure, shortened: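 Male db+/db− mice, 8 weeks old, grouped by body weight and glucose, then fasted overnight. Oral glucose 2 g/kg by gavage. Compound 30 mg/kg iv as in the naive-animal OGTT; n = 5. Blood glucose by glucometer at −30, 0, 15, 30, 60 and 120 min.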
# Mus musculus [20] = assay: Antidiabetic activity in STZ treated fasted ICR mouse assessed as reduction in blood glucose level at 30 mg/kg body weight, iv administered 10 min post glucose challenge measured over 15 to 120 mins; format: functional, organism-based; set-up: dose 30 mg/kg
# Procedure, shortened: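 Male ICR mice given STZ 100 mg/kg IP after 4 h fast. On day 10, after ~16 h overnight fast, oral D-glucose 1 g/kg was given at 0 min. Compound was dosed iv at 7.5, 15 or 30 mg/kg 10 min after glucose; saline controls. Blood glucose by glucometer at 15, 30, 60 and 120 min. n = 5.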
# Mus musculus [21] = assay: Antiplatelet activity in Balb/c mouse assessed as inhibition of ADP-induced aggregation measuring prolongation in bleeding time at 30 mg/kg body weight, iv administered prior to tail incision measured after 5 mins relative to active clopidogrel metabolite R-361015; format: functional; procedure, shortened: as §4
# Rattus norvegicus [22] = assay: Antiplatelet activity in Lewis rat assessed as inhibition of ADP-induced aggregation measuring prolongation in bleeding time at 30 mg/kg body weight, po administered 30 mins prior to tail incision measured after 5 mins; format: functional, organism-based; set-up: dose 30 mg/kg
# Procedure, shortened: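 Lewis rats given compound 30 mg/kg or aspirin 10 mg/kg PO 30 min before tail incision; n = 5. 2 mm tail tip cut, tail placed in saline. Time to first bleeding arrest (20 s without bleeding) was recorded, and blood volume was judged against calibrated volumes after brief 600g spin.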
# Rattus norvegicus [23] = assay: Antidiabetic activity in overnight fasted Wister Han rat assessed as reduction in blood glucose level at 30 mg/kg body weight, iv administered 10 mins post glucose challenge measured within 45 mins (reference value: 155 mg/dl); format: functional
# [24] = Antiplatelet activity in human platelet rich plasma assessed as inhibition of ADP-induced platelet aggregation at 0.3 to 10 uM measured after 6 mins by aggregometry relative to control; format: functional
# Procedure, shortened: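 Human platelet-rich plasma was obtained by spinning normal human plasma at 4400g for 30 s. PRP was incubated 15 min at 37 °C, then aggregation was induced with ADP (10 μM) and read after 6 min on a platelet aggregation profiler. PRP came from one subject, tested in duplicate. Prasugrel metabolite at 10 μM served as the positive control.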
# Platelet = assay: Antiplatelet activity in human platelet rich plasma assessed as inhibition of ADP-induced platelet aggregation measured after 6 mins by aggregometry; format: functional
# Procedure, shortened: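 Human PRP obtained by centrifuging plasma at 4400g for 30 s. PRP was incubated 15 min at 37 °C with compound (0.3–10 μM), then aggregation was induced with ADP 10 μM and read after 6 min on a platelet aggregation profiler. Prasugrel metabolite 10 μM served as positive control. One donor, duplicates.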
# Chain of P2Y purinoceptor 4 (Homo sapiens) (P51582 whole entry): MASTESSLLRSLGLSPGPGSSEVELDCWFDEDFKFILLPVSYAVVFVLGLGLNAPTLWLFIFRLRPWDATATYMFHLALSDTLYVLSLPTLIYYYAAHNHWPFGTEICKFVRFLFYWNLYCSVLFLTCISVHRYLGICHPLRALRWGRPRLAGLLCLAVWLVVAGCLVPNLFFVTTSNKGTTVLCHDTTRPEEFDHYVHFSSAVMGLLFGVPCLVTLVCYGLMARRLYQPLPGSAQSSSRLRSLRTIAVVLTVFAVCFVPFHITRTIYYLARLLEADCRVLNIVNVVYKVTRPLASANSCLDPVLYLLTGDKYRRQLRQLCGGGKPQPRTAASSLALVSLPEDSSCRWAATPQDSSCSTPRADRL
# Chain of P2Y purinoceptor 1 (Meleagris gallopavo, UniProt P49652) (P49652 whole entry): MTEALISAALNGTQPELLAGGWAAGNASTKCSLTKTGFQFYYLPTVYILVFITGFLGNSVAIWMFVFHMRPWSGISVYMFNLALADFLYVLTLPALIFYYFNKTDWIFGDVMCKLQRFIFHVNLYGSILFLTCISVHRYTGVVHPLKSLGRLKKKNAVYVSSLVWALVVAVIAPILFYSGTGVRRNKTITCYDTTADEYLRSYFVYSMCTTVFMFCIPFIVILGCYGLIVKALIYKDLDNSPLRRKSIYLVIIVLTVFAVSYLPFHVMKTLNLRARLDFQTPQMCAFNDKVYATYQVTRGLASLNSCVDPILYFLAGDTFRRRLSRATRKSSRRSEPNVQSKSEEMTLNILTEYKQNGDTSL
# Chain of P2Y purinoceptor 6 (Homo sapiens) (Q15077 whole entry): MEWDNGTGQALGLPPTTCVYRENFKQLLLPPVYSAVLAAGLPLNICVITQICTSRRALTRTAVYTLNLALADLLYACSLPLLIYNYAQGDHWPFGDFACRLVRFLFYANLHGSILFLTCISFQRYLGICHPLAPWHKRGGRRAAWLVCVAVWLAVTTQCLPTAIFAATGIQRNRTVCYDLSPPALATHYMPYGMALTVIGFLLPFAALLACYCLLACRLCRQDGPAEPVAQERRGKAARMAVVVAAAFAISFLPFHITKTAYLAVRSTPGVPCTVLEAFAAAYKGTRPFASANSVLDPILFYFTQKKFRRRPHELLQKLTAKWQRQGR
# Chain of P2Y purinoceptor 2 (Homo sapiens) (P41231 whole entry): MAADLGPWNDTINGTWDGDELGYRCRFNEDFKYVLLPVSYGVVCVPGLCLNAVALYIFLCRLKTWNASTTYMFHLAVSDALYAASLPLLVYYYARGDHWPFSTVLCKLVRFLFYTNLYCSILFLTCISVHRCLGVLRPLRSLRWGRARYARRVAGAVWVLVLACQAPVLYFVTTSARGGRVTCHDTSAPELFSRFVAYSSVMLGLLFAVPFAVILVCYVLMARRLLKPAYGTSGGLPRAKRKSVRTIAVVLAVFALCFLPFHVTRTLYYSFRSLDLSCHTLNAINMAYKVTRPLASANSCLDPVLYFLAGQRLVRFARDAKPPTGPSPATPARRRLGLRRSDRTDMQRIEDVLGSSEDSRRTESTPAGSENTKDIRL
# T1 sequence (P49651 whole entry): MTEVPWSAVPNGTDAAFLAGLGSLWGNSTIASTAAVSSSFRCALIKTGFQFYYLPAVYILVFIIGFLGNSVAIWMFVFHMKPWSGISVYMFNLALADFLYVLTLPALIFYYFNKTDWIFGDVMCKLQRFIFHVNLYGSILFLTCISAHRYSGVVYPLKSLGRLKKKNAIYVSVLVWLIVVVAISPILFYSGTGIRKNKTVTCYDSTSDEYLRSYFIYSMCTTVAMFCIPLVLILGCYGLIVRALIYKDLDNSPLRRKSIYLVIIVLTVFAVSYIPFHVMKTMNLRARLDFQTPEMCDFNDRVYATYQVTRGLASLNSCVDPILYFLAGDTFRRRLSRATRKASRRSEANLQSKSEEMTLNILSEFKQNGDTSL
# Chain of P2Y purinoceptor 12 (Homo sapiens) (Q9H244 whole entry): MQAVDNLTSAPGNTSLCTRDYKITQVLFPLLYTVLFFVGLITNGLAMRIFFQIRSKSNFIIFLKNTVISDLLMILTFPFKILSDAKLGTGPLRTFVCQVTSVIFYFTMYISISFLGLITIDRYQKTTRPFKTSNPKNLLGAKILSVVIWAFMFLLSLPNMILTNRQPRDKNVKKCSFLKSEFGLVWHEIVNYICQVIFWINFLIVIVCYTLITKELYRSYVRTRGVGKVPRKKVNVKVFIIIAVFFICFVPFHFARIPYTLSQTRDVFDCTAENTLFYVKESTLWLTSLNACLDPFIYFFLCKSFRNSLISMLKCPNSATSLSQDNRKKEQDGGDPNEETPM
# Chain of P2Y purinoceptor 1 (Rattus norvegicus) (P49651 whole entry): as the sequence (P49651 whole entry) above
smiles,measurement,setting,value
Nc1ncnc2c1ncn2[C@@H]1O[C@H](COP(=O)(O)OP(=O)(O)O)[C@@H](O)[C@H]1O [ADENOSINE DIPHOSPHATE],t1/2,[1],4 h
same,t1/2,Serum [2],2 h
[BH3-]P(=O)(OC[C@H]1O[C@@H](n2cnc3c(N)nc(SC)nc32)[C@H](O)[C@@H]1O)OP(=O)([O-])[O-].[Na+].[Na+].[Na+] (mixture of isomers),Drug degradation,[3],2 ×10⁻⁵ /s
same,Activity,[4],inactive
same,Activity,[5],inactive
same,Activity,[6],inactive
same,half-life,[7],7.3 h
same,"metabolised at 24 h, 40000 µM",[8],30%
[BH3-][P@@](=O)(OC[C@H]1O[C@@H](n2cnc3c(N)ncnc32)[C@H](O)[C@@H]1O)OP(=O)([O-])[O-].[Na+].[Na+].[Na+],EC50,P2Y purinoceptor 1 [9],220 nM
same,t1/2,[1],4.2 h
same,t1/2,Serum [2],3.5 h
BP(=O)(OC[C@H]1O[C@@H](n2cnc3c(N)ncnc32)[C@H](O)[C@@H]1O)OP(=O)(O)O (stereo not given in full),Activity,[4],inactive
same,Activity,[5],inactive
same,Activity,[6],inactive
CC(=O)Oc1ccccc1C(=O)O,inhibition,Rattus norvegicus [10],Active
B[P@](=O)(OC[C@H]1O[C@@H](n2cnc3c(N)nc(SC)nc32)[C@H](O)[C@@H]1O)OP(=O)(O)O,EC50,P2Y purinoceptor 1 [9],1100 nM
same,Activity,Mus musculus [11],inactive
B[P@@](=O)(OC[C@H]1O[C@@H](n2cnc3c(N)nc(SC)nc32)[C@H](O)[C@@H]1O)OP(=O)(O)OP(=O)(O)OC[C@H]1O[C@@H](n2cnc3c(N)nc(SC)nc32)[C@H](O)[C@@H]1O.CCCCN(CCCC)CCCC.CCCCN(CCCC)CCCC.CCCCN(CCCC)CCCC,EC50,P2Y purinoceptor 1 [9],140 nM
same,half-life at 40000 µM,[12],14 h
same,Ratio,Serum [13],7
BP(=O)(OC[C@H]1O[C@@H](n2cnc3c(N)nc(SC)nc32)[C@H](O)[C@@H]1O)OP(=O)(O)OP(=O)(O)OC[C@H]1O[C@@H](n2cnc3c(N)nc(SC)nc32)[C@H](O)[C@@H]1O.CCCCN(CCCC)CCCC.CCCCN(CCCC)CCCC.CCCCN(CCCC)CCCC (mixture of isomers),Activity,[4],inactive
same,Activity,[5],inactive
same,Activity,[6],inactive
CSc1nc(N)c2ncn([C@@H]3O[C@H](COP(=O)(O)OP(=O)(O)O)[C@@H](O)[C@H]3O)c2n1,t1/2,[1],4.5 h
same,"metabolised at 24 h, 40000 µM",[8],50%
same,t1/2,Serum [2],23 h
CC(=O)Oc1cc2c(s1)CCN(C(C(=O)C1CC1)c1ccccc1F)C2 (stereo not given),Time,Mus musculus [14],9 min
"B[P@](=O)(OC[C@H]1O[C@@H](n2cnc3c(N)nc(SC)nc32)[C@H](O)[C@@H]1O)OP(=O)(O)OP(=O)(O)OC[C@H]1O[C@@H](n2cnc3c(N)nc(SC)nc32)[C@H](O)[C@@H]1O.CCCCN(CCCC)CCCC.CCCCN(CCCC)CCCC.CCCCN(CCCC)CCCC (single isomer, unassigned)",EC50,P2Y purinoceptor 1 [9],190 nM
same,half-life at 40000 µM,[12],14 h
same,Ratio,Serum [13],7
B[P@@](=O)(OC[C@H]1O[C@@H](n2cnc3c(N)nc(SC)nc32)[C@H](O)[C@@H]1O)OP(=O)(O)OP(=O)(O)O,fold change (FC),[15],9
same,EC50,P2Y purinoceptor 1 [16],2.6 nM
same,EC50,P2Y purinoceptor 1 [17],28.1 nM
[BH3-][P@@](=O)(OC[C@H]1O[C@@H](n2cnc3c(N)nc(SC)nc32)[C@H](O)[C@@H]1O)OP(=O)([O-])[O-].[Na+].[Na+].[Na+],Activity,[18],Active
same,Activity,Mus musculus [19],Active
same,Time,Mus musculus [14],16 min
same,t1/2,[1],6 h
same,Activity,Mus musculus [20],Active
same,fold change (FC),Mus musculus [21],1.5
same,inhibition,Rattus norvegicus [22],Active
same,Activity,Rattus norvegicus [23],87 mg/dL
same,half-life at 40000 µM,[12],> 24 h
same,fold change (FC),[24],3
same,inhibition,Platelet,Active
B[P@](=O)(OC[C@H]1O[C@@H](n2cnc3c(N)ncnc32)[C@H](O)[C@@H]1O)OP(=O)(O)O,EC50,P2Y purinoceptor 1 [9],960 nM
